Laboratory results as given in ChEMBL document CHEMBL2346629, “Discovery and characterization of novel allosteric FAK inhibitors” (Eur J Med Chem, 2013).

What was measured:
[1] = target: Mitogen-activated protein kinase 13 (Homo sapiens) (UniProt O15264); test: Inhibition of P38d (unknown origin) using [gamma-33P]ATP assessed as residual activity at 3 uM
[2] = target: Serine/threonine-protein kinase Nek2 (Homo sapiens) (UniProt P51955); test: Inhibition of NEK2 (unknown origin) using [gamma-33P]ATP assessed as residual activity at 3 uM
[3] = target: Ribosomal protein S6 kinase alpha-5 (Homo sapiens) (UniProt O75582); test: Inhibition of MSK1 (unknown origin) using [gamma-33P]ATP assessed as residual activity at 3 uM
[4] = target: MAP kinase-interacting serine/threonine-protein kinase 2 (Homo sapiens) (UniProt Q9HBH9); test: Inhibition of MNK2 (unknown origin) using [gamma-33P]ATP assessed as residual activity at 3 uM
[5] = target: MAP/microtubule affinity-regulating kinase 3 (Homo sapiens) (UniProt P27448); test: Inhibition of MARK3 (unknown origin) using [gamma-33P]ATP assessed as residual activity at 3 uM
Procedure, shortened: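 Contract radiometric panel screen of 288 kinases (261 wild-type, 27 mutant). Inhibition was read by [gamma-33P]ATP radioactivity incorporation.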

[6] = target: Casein kinase I isoform gamma-1 (Homo sapiens) (UniProt Q9HCP0); test: Inhibition of CK1g1(unknown origin) using [gamma-33P]ATP assessed as residual activity at 3 uM
Procedure, shortened: (§1)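 Reaction Biology HotSpot radiometric profiling panel of 288 kinases (261 wild-type, 27 mutant). Kinase activity was read out by incorporation of [γ-33P]ATP.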

[7] = target: Cyclin-dependent kinase 7/ cyclin H (Homo sapiens) (UniProt P51946+P50613); test: Inhibition of CDK7/cyclin H/MNAT1 (unknown origin) using [gamma-33P]ATP assessed as residual activity at 3 uM; format: protein-complex assay
Procedure, shortened: (§2)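 Radiometric profiling across 288 kinases (261 wild-type, 27 mutant), run as an outsourced service. Inhibition read out as [gamma-33P]ATP incorporation into substrate.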

[8] = target: Cyclin-dependent kinase 5/CDK5 activator 1 (Homo sapiens) (UniProt Q00535+Q15078); test: Inhibition of CDK5/p25 (unknown origin) using [gamma-33P]ATP assessed as residual activity at 3 uM; format: protein-complex assay; procedure, shortened: as §2
[9] = target: Calcium/calmodulin-dependent protein kinase type IV (Homo sapiens) (UniProt Q16566); test: Inhibition of CAMK4 (unknown origin) using [gamma-33P]ATP assessed as residual activity at 3 uM; procedure, shortened: as §2
[10] = target: Calcium/calmodulin-dependent protein kinase type II subunit gamma (Homo sapiens) (UniProt Q13555); test: Inhibition of CAMK2g (unknown origin) using [gamma-33P]ATP assessed as residual activity at 3 uM; procedure, shortened: as §2
[11] = target: Calcium/calmodulin-dependent protein kinase type II subunit delta (Homo sapiens) (UniProt Q13557); test: Inhibition of CAMK2d (unknown origin) using [gamma-33P]ATP assessed as residual activity at 3 uM; procedure, shortened: as §2
[12] = target: Calcium/calmodulin-dependent protein kinase type II subunit alpha (Homo sapiens) (UniProt Q9UQM7); test: Inhibition of CAMK2a (unknown origin) using [gamma-33P]ATP assessed as residual activity at 3 uM; procedure, shortened: as §2
[13] = tested on: Epidermal growth factor receptor (Homo sapiens), P00533 [L861Q]; test: Inhibition of EGFR L861Q mutant(unknown origin) using [gamma-33P]ATP assessed as residual activity at 3 uM; format: protein assay; procedure, shortened: as §1
[14] = target: Tyrosine-protein kinase JAK2 (Homo sapiens) (UniProt O60674); test: Inhibition of JAK2 (unknown origin) using [gamma-33P]ATP assessed as residual activity at 3 uM
Procedure, shortened: (§3)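 Radiometric kinase profiling service covering 288 kinases (261 wild-type, 27 mutant). Inhibition was read as incorporation from [γ-³³P]ATP.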

[15] = target: TGF-beta receptor type-1 (Homo sapiens) (UniProt P36897); test: Inhibition of ALK5 (unknown origin) using [gamma-33P]ATP assessed as residual activity at 3 uM; procedure, shortened: as §2
[16] = target: ALK tyrosine kinase receptor (Homo sapiens) (UniProt Q9UM73); test: Inhibition of ALK (unknown origin) using [gamma-33P]ATP assessed as residual activity at 3 uM; procedure, shortened: as §2
[17] = target: Tyrosine-protein kinase ABL1 (Homo sapiens) (UniProt P00519); test: Inhibition of ABL1 (unknown origin) using [gamma-33P]ATP assessed as residual activity at 3 uM; procedure, shortened: as §2
[18] = target: Wee1-like protein kinase (Homo sapiens) (UniProt P30291); test: Inhibition of WEE1 (unknown origin) using [gamma-33P]ATP assessed as residual activity at 3 uM
[19] = target: Tyrosine-protein kinase receptor TYRO3 (Homo sapiens) (UniProt Q06418); test: Inhibition of TYRO3 (unknown origin) using [gamma-33P]ATP assessed as residual activity at 3 uM
[20] = target: BDNF/NT-3 growth factors receptor (Homo sapiens) (UniProt Q16620); test: Inhibition of TRKB (unknown origin) using [gamma-33P]ATP assessed as residual activity at 3 uM
[21] = target: Angiopoietin-1 receptor (Homo sapiens) (UniProt Q02763); test: Inhibition of TIE2 (unknown origin) using [gamma-33P]ATP assessed as residual activity at 3 uM
[22] = target: Tyrosine-protein kinase Tec (Homo sapiens) (UniProt P42680); test: Inhibition of TEC (unknown origin) using [gamma-33P]ATP assessed as residual activity at 3 uM
[23] = target: SRSF protein kinase 1 (Homo sapiens) (UniProt Q96SB4); test: Inhibition of SRPK1 (unknown origin) using [gamma-33P]ATP assessed as residual activity at 3 uM
[24] = target: G protein-coupled receptor kinase 3 (Homo sapiens) (UniProt P35626); test: Inhibition of GRK3 (unknown origin) using [gamma-33P]ATP assessed as residual activity at 3 uM; procedure, shortened: as §3
[25] = target: Tyrosine-protein kinase Fyn (Homo sapiens, UniProt P06241); test: Inhibition of FYN (unknown origin) using [gamma-33P]ATP assessed as residual activity at 3 uM
[26] = target: Tyrosine-protein kinase Fgr (Homo sapiens, UniProt P09769); test: Inhibition of FGR (unknown origin) using [gamma-33P]ATP assessed as residual activity at 3 uM
[27] = target: Receptor tyrosine-protein kinase erbB-4 (Homo sapiens) (UniProt Q15303); test: Inhibition of ErbB4 (unknown origin) using [gamma-33P]ATP assessed as residual activity at 3 uM; procedure, shortened: as §1
[28] = target: Ephrin type-A receptor 8 (Homo sapiens) (UniProt P29322); test: Inhibition of EPHA8 (unknown origin) using [gamma-33P]ATP assessed as residual activity at 3 uM; procedure, shortened: as §1
[29] = target: Serine/threonine-protein kinase N2 (Homo sapiens) (UniProt Q16513); test: Inhibition of PKN2 (unknown origin) using [gamma-33P]ATP assessed as residual activity at 3 uM
[30] = target: Dual specificity tyrosine-phosphorylation-regulated kinase 3 (Homo sapiens) (UniProt O43781); test: Inhibition of DYRK3 (unknown origin) using [gamma-33P]ATP assessed as residual activity at 3 uM; procedure, shortened: as §1
[31] = target: Myotonin-protein kinase (Homo sapiens) (UniProt Q09013); test: Inhibition of DMPK (unknown origin) using [gamma-33P]ATP assessed as residual activity at 3 uM; procedure, shortened: as §1

TGF-beta receptor type-1 (Homo sapiens), sequence (P36897 whole entry): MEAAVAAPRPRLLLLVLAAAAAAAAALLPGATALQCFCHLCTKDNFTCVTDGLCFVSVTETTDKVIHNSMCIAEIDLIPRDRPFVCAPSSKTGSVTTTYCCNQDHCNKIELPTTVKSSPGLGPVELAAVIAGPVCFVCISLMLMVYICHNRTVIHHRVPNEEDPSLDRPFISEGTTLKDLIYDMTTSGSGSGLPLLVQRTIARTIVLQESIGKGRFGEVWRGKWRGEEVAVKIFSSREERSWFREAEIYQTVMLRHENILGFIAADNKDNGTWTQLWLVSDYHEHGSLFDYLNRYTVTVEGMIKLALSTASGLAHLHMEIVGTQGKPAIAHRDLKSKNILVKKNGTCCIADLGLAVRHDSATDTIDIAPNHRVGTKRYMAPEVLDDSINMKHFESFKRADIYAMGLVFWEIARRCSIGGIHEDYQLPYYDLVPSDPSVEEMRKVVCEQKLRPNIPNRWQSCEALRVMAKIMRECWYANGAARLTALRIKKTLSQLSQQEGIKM
Ephrin type-A receptor 8 (Homo sapiens), sequence (P29322 whole entry): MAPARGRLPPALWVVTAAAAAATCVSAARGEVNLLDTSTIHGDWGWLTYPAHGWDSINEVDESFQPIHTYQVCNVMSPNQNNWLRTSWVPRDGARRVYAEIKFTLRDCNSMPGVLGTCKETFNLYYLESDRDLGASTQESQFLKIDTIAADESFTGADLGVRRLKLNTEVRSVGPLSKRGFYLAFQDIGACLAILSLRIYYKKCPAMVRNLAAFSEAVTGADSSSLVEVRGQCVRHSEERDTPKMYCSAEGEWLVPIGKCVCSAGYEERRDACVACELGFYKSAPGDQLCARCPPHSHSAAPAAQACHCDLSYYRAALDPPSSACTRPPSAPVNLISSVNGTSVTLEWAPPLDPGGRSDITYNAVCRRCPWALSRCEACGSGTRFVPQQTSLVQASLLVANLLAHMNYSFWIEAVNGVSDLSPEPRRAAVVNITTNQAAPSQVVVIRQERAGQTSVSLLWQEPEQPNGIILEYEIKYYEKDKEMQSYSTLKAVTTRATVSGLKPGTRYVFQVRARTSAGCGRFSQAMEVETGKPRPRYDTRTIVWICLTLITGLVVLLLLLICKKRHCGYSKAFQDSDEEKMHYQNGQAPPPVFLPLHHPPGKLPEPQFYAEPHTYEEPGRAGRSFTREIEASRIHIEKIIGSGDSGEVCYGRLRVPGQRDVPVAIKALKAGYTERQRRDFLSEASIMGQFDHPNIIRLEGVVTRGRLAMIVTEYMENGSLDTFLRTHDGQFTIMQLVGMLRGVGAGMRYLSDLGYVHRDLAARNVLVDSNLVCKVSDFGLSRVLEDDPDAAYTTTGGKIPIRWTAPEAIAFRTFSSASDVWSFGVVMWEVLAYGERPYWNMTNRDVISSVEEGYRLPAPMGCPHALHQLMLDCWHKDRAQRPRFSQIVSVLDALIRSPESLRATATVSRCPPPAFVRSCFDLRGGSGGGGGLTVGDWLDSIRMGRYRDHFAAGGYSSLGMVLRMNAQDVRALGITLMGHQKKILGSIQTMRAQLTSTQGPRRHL
Tyrosine-protein kinase Tec (Homo sapiens), sequence (P42680 whole entry): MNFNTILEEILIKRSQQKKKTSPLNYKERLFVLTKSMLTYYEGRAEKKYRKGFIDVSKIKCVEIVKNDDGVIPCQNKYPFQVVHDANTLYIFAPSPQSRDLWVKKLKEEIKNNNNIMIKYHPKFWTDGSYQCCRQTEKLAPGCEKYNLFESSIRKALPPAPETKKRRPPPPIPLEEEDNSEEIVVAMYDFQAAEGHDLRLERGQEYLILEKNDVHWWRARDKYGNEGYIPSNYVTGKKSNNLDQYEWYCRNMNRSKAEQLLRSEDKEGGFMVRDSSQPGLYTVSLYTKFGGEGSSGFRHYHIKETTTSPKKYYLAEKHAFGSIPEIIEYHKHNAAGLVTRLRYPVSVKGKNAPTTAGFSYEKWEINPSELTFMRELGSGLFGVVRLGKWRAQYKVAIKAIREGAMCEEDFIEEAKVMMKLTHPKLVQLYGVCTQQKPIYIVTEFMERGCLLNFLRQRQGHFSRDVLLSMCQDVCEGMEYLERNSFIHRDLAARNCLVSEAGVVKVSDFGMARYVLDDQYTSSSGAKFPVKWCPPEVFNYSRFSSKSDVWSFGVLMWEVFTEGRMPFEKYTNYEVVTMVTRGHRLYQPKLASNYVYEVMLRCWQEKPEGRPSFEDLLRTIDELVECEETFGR
Cyclin-dependent kinase 5/CDK5 activator 1 (Homo sapiens), sequence (Q00535 whole entry): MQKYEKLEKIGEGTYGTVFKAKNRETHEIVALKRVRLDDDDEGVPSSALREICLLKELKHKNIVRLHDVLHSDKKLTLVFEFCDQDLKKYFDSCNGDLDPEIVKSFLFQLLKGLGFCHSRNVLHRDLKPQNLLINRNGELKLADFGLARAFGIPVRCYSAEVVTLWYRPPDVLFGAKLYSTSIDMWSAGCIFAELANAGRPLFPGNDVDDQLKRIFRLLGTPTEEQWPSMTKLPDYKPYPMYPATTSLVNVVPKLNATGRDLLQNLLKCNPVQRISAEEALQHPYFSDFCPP
Cyclin-dependent kinase 5/CDK5 activator 1 (Homo sapiens), sequence (Q15078 99-307 partner limits assumed): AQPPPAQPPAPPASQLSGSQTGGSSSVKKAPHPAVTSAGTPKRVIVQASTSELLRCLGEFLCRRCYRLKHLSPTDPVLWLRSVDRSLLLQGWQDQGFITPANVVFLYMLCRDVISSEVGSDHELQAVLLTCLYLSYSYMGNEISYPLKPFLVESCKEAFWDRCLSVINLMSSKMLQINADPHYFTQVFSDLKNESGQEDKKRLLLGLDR
Mitogen-activated protein kinase 13 (Homo sapiens), sequence (O15264 whole entry): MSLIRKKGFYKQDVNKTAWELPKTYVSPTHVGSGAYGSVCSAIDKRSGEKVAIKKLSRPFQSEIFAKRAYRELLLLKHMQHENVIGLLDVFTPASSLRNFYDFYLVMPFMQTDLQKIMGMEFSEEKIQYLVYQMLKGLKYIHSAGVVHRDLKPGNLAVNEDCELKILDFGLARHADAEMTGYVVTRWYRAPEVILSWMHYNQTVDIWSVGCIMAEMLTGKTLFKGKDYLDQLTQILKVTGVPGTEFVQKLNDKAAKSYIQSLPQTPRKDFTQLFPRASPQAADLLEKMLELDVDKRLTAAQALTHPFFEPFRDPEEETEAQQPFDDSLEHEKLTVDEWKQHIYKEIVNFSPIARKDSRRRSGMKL
Calcium/calmodulin-dependent protein kinase type II subunit delta (Homo sapiens), sequence (Q13557 whole entry): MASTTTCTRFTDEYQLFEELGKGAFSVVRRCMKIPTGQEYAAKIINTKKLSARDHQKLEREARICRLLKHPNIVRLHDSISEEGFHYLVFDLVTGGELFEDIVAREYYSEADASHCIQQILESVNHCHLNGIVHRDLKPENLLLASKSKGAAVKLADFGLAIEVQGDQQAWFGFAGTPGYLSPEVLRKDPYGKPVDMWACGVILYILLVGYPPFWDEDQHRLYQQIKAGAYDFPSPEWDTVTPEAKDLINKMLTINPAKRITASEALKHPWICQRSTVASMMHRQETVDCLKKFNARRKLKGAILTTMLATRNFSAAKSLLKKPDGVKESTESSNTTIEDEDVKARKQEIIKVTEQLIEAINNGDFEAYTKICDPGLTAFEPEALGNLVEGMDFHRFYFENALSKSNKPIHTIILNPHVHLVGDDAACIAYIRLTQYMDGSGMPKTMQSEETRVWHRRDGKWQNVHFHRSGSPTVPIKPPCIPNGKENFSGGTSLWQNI
MAP/microtubule affinity-regulating kinase 3 (Homo sapiens), sequence (P27448 whole entry, looked up): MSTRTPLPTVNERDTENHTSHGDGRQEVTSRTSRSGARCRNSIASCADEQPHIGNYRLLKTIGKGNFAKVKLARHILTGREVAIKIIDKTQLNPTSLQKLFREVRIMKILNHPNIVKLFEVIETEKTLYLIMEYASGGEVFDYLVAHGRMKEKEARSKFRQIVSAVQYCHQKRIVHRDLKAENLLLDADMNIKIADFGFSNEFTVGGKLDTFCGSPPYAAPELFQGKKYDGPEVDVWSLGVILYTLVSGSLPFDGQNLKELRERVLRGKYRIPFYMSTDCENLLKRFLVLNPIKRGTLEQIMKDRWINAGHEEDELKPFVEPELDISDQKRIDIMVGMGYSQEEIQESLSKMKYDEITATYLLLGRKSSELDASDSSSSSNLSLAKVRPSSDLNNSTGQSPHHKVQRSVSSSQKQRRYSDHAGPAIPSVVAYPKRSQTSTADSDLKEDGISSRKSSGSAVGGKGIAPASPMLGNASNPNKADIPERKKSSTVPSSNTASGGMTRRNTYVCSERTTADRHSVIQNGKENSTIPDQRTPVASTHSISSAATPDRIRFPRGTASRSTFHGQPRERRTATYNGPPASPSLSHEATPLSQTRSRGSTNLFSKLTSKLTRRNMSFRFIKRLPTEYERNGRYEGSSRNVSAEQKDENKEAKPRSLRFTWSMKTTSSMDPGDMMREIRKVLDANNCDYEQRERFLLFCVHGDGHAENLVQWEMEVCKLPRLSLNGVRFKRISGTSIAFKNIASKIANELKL
G protein-coupled receptor kinase 3 (Homo sapiens), sequence (P35626 whole entry): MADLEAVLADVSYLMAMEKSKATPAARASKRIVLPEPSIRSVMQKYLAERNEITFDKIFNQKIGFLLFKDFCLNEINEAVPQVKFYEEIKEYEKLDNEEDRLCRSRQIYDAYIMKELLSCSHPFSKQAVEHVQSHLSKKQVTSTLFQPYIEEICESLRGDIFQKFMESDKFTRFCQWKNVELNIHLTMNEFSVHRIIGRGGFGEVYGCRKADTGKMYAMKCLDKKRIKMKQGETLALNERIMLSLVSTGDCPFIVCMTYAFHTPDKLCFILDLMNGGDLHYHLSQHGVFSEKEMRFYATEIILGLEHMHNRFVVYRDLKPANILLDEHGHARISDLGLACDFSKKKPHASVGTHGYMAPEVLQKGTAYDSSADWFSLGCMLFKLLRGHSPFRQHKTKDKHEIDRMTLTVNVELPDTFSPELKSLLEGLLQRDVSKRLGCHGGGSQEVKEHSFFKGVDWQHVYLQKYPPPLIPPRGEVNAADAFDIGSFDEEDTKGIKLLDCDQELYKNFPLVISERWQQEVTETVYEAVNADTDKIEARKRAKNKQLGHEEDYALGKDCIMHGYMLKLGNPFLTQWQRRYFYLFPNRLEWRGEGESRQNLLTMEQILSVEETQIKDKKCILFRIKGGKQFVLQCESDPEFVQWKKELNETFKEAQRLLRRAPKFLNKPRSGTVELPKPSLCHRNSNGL

## CCc1ccc(-c2ccc3c(c2)-c2[nH]ncc2S(=O)(=O)N3C)cc1
[1]
  Activity: 103%
[2]
  Activity: 96%
[3]
  Activity: 94%
[4]
  Activity: 89%
[5]
  Activity: 96%
[6]
  Activity: 94%
[7]
  Activity: 97%
[8]
  Activity: 90%
[9]
  Activity: 95%
[10]
  Activity: 94%
[11]
  Activity: 95%
[12]
  Activity: 96%
[13]
  Activity: 106%
[14]
  Activity: 103%
[15]
  Activity: 89%
[16]
  Activity: 88%
[17]
  Activity: 63%
[18]
  Activity: 91%
[19]
  Activity: 94%
[20]
  Activity: 101%
[21]
  Activity: 91%
[22]
  Activity: 102%
[23]
  Activity: 90%
[24]
  Activity: 93%
[25]
  Activity: 39%
[26]
  Activity: 47%
[27]
  Activity: 90%
[28]
  Activity: 95%
[29]
  Activity: 91%
[30]
  Activity: 100%
[31]
  Activity: 103%
